In PubChem BioAssay AID504504 (Broad Institute, 2011) one finds activity change, negative = growth inhibition and AC50 data, which are given here for 24 compounds.

Records with an inconclusive call do not appear. The source made the active and inactive calls.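 How the source made its calls: active means growth-lowering compounds whose fitted AC50 is at most ten times their top valid dose; inconclusive means flat fit with 30 to 70% inhibition, or unreliable fit; inactive means the rest.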 Some results are limits rather than exact numbers.

Test system in one assay: not listed separately
Put plainly: growth inhibition of resistant C. albicans CaCi-8, dose response, with fluconazole, powder samples, set 10 (AID 504504). The settings on record: C. albicans CaCi-8 + fluconazole, Alamar Blue growth, 48 h; at 26 µM (top of the series). A digest of the protocol: (§1)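 Probe or stimulus: fluconazole 8 µg/mL; Assay system: Candida albicans CaCi-8, a fluconazole-resistant clinical strain; Amount: inoculum OD600 0.00015; Medium: defined RPMI 1640 medium with MOPS, glucose, uridine; Schedule: 48 h at 37 °C, then dye 2 h RT; Detection: Alamar Blue fluorescence, excitation 544 nm, emission 590 nm.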
Regarding `CC1CCN(CCn2c3ccccc3c3nc4n(c(=O)c32)CCS4)CC1`, the activity change, negative = growth inhibition is -17.5% (inactive).

In the case of `COC(=O)Cn1nc(-c2cnco2)c2ccccc21`, the activity change, negative = growth inhibition was -17.4% (inactive).

For the compound `O=C(O)Cn1c2ccccc2c2nc3n(c(=O)c21)CCS3`, the activity change, negative = growth inhibition was -4.73% (inactive).

On to `O=C(Cn1c2ccc(F)cc2c2nc3n(c(=O)c21)CCS3)N1CCC(F)(F)C1`, for which the activity change, negative = growth inhibition was 32% (inactive).

`COC(=O)Cn1nc(C(C)(C)C)c2ccccc21`: the activity change, negative = growth inhibition is -4.79% (inactive).

In the case of `O=C(Cn1c2ccc(F)cc2c2nc3n(c(=O)c21)CCS3)N1CCCC1`, the activity change, negative = growth inhibition is 15.4% (inactive).

On to `O=C(O)Cn1c2ccc(F)cc2c2nc3n(c(=O)c21)CCS3`, for which the activity change, negative = growth inhibition was -8.94% (inactive).

As to `O=C(Cn1c2ccc(F)cc2c2nc3n(c(=O)c21)CCS3)N1CC=CC1`, the activity change, negative = growth inhibition was 65% (inactive).

With `COC(=O)Cn1nc(C2CC2)c2ccccc21`, the activity change, negative = growth inhibition was -23.8% (inactive).

In the case of `O=C(Cn1c2ccc(F)cc2c2nc3n(c(=O)c21)CCS3)N1CCC(F)(F)CC1`, the activity change, negative = growth inhibition is 60.6% (inactive).

As to `COC(=O)n1nc(-c2ccccc2)c2ccccc21`, the activity change, negative = growth inhibition was 11.4% (inactive).

As to `CCc1nn(CC(=O)OC)c2ccccc12`, the activity change, negative = growth inhibition is -7.82% (inactive).

The subject of a further assay is C. albicans CaCi-8 + fluconazole, Alamar Blue growth, 48 h. The assay is described as above.
Conditions: not given
Put shortly: as §1
For the compound `COC(=O)Cn1nc(-c2cccc(F)c2)c2ccccc21`, the half-maximal activity concentration (AC50) (as a rule, the midpoint of the concentration-response curve, whichever way the signal moves) was 1840 nM.

For the compound `COC(=O)Cn1c2ccc(F)cc2c2nc3n(c(=O)c21)CCS3`, the concentration at half-maximal activity (AC50) is 2990 nM.

Regarding `COC(=O)Cn1nc(-c2cscn2)c2ccccc21`, the AC50 was 18300 nM.

Turning to `c1ccc(-c2nn(Cc3nnco3)c3ccccc23)cc1`, the AC50 was 21800 nM.

In the case of `O=C(Cn1c2ccccc2c2nc3n(c(=O)c21)CCS3)N1CCC(F)(F)C1`, the AC50 was 6690 nM.

As to `COC(=O)Cn1nc(-c2cccc(C)c2)c2ccccc21`, the concentration at half-maximal activity (AC50) is 702 nM.

As to `O=C(Cn1c2ccccc2c2nc3n(c(=O)c21)CCS3)N1CCCCC1`, the AC50 is 2170 nM.

As for `O=C(Cn1c2ccccc2c2nc3n(c(=O)c21)CCS3)N1CCCC1`, the half-maximal activity concentration (AC50) was 1970 nM.

Consider `COC(=O)Cn1nc(C2CCCCC2)c2ccccc21`, for which the AC50 was 3440 nM.

For `CC1(O)CN(C(=O)Cn2c3ccccc3c3nc4n(c(=O)c32)CCS4)C1`, the AC50 was > 26000 nM (inactive).

`O=C(Cn1c2ccccc2c2nc3n(c(=O)c21)CCS3)N1CC=CC1`: the AC50 is 2020 nM.

On to `COC(=O)Cn1nc(-c2cccc(OC)c2)c2ccccc21`, for which the AC50 was 607 nM.
